In ChEMBL document CHEMBL1122396, “Antagonists of slow-reacting substance of anaphylaxis. 1. Pyrido[2,1-b]quinazolinecarboxylic acid derivatives” (J Med Chem, 1983):
Counter-ions that a name gives are not always drawn.

Species on record: Cavia porcellus
Experiment: Ability to prevent constrictions induced by SRS-A (slow reacting substance of anaphylaxis) in guinea pig ileum at a concentration of 1x 10E-5 M
Assay type: functional

SMILES	inhibition at 10 µM [%]
CC(C)c1ccc2nc3ccc(C(=O)NCCN(C)C)cn3c(=O)c2c1	42
CCN(CC)CCOC(=O)c1ccc2nc3ccc(OC)cc3c(=O)n2c1	0
CCN(CC)CCOC(=O)c1ccc2nc3ccc(C(C)C)cn3c(=O)c2c1	5
CC(C)c1ccc2nc3ccc(C(=O)NCCN4CCN(C)CC4)cn3c(=O)c2c1	34
CCN(CC)CCOC(=O)c1ccc2nc3ccc(C)cc3c(=O)n2c1	11
CCCCCOC(=O)c1ccc2nc3ccc(C(C)C)cc3c(=O)n2c1	10
CCN(CC)CCCNC(=O)c1ccc2nc3ccc(C(C)C)cc3c(=O)n2c1	37
CCN(CC)CCOC(=O)c1ccc2nc3ccc(OC(C)C)cc3c(=O)n2c1	17
CCN(CC)CCNC(=O)c1ccc2nc3ccc(C(C)C)cn3c(=O)c2c1	6
CC(C)c1ccc2nc3ccc(C(=O)NCCN4CCCCC4)cn3c(=O)c2c1	15
CCN(CC)CCOC(=O)c1ccc2nc3ccc(SC)cc3c(=O)n2c1	0

Species on record: Cavia porcellus
Experiment: Ability to prevent constrictions induced by SRS-A (slow reacting substance of anaphylaxis) in guinea pig ileum
Assay type: functional
Procedure, shortened: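 Ileum segments (1.5 cm) from 200–250 g guinea pigs are held in Tyrode's solution with 10^-6 M atropine sulfate and 10^-6 M pyrilamine maleate, at 37 °C, aerated with 95% O2/5% CO2. SRS-A comes from egg albumin challenge of chopped lung from actively sensitized guinea pigs, dosed to give 50% of maximal isotonic contraction. Compound is added 3 min before challenge. Three concentrations (10–90% inhibition) are run in duplicate, and IC50 is taken from the log dose-response curve.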

SMILES	IC50 [nM]
CCN(CC)CC(C)OC(=O)c1ccc2nc3ccc(C(C)C)cc3c(=O)n2c1 (stereo not drawn)	10000
CC(C)c1ccc2nc3ccc(C(=O)NCCN4CCN(C(c5ccccc5)c5ccccc5)CC4)cn3c(=O)c2c1	1000
CC(C)c1ccc2nc3ccc(C(=O)NCCN(C(C)C)C(C)C)cn3c(=O)c2c1	1000
CCC(C)c1ccc2nc3ccc(C(=O)NCCN(CC)CC)cn3c(=O)c2c1 (stereo not drawn)	10000
CCN(CC)CCOC(=O)c1ccc2nc3ccc(C(C)C)cc3c(=O)n2c1	4000
CC(C)c1ccc2nc3ccc(C(=O)OCCN4CCCCC4)cn3c(=O)c2c1	6000
CC(C)c1ccc2nc3ccc(C(=O)NCCN4C(C)(C)CCCC4(C)C)cn3c(=O)c2c1	1000
CC(C)c1ccc2nc3ccc(C(=O)NCCNc4ccccc4)cn3c(=O)c2c1	2500
CC(C)c1ccc2nc3ccc(C(=O)NCCN4CCC(Cc5ccccc5)CC4)cn3c(=O)c2c1	1000
CC(C)c1ccc2nc3ccc(C(=O)NCCN(C4CCCCC4)C4CCCCC4)cn3c(=O)c2c1	2000
CC(C)c1ccc2nc3ccc(C(=O)NCCN4CCC(c5ccccc5)CC4)cn3c(=O)c2c1	1000
CCN(CC)CCNC(=O)c1ccc2nc3ccc(C(C)C)cc3c(=O)n2c1	5000
CCN(CC)CCNC(=O)c1ccc2nc3ccc(C(C)(C)C)cc3c(=O)n2c1	10000
CC(C)c1ccc2nc3ccc(C(=O)NCCN4CCN(c5ccccc5)CC4)cn3c(=O)c2c1	1000
CC(C)c1ccc2nc3ccc(C(=O)NCCN(c4ccccc4)c4ccccc4)cn3c(=O)c2c1	10000
CCCc1c(OCC(O)COc2ccc3c(=O)cc(C(=O)O)oc3c2CCC)ccc(C(C)=O)c1O (stereo not drawn) [FPL-55712 SODIUM SALT]	35
CCN(CC)CCNC(=O)c1ccc2nc3ccc(CC(C)C)cc3c(=O)n2c1	1000
